From ChEMBL document CHEMBL1138585, “Synthesis and evaluation of arylalkoxy- and biarylalkoxy-phenylamide and phenylimidazoles as potent and selective sphingosine-1-phosphate receptor subtype-1 agonists” (Bioorg Med Chem Lett, 2009) come the findings set out here.

Molecules are shown by their SMILES. Calls of active or inactive are those of the source. The calls are words filed in the database; no cut-off is given here.

In data set [1] the target is T1, Sphingosine 1-phosphate receptor 3 (Homo sapiens, UniProt Q99500). In words: Agonist activity at human S1P3 receptor assessed as stimulation of [35S]GTPgammaS binding. The class given is functional. In general terms: GTPγS resists hydrolysis and so accumulates on activated G proteins.
Data set [2] deals with Mus musculus. Description: Plasma concentration in mouse assessed as phosphorylated drug level at 1 mg/kg, po after 48 hrs. In kind it is ADME, organism-based. Also on record: dose 1 mg/kg, route oral. The note with it: in vivo.
Data set [3] is filed under the species Homo sapiens. In words: Ratio of IC50 for human S1P3 receptor to IC50 for human S1P1 receptor.
The species named for data set [4] is Homo sapiens. In words: Ratio of EC50 for human S1P3 receptor to EC50 for human S1P1 receptor.
Data set [5] deals with Mus musculus. Description: Immunomodulatory activity in C57BL/6 mouse assessed as lymphopenia at 10 mg/kg, po after 6 hrs by complete blood count analysis. The class given is functional. The gist of the method:
(§1)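 The amino-alcohol (unphosphorylated) form was given orally to mice, in single doses from 0.3 to 10 mg/kg, with the main screen at 10 mg/kg. Circulating lymphocytes were counted 6 h post-dose. Lymphopenia was expressed as the percent decrease in circulating lymphocytes relative to a time-matched vehicle control group.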

For data set [6], the system named is Mus musculus. In words: Immunomodulatory activity in po dosed C57BL/6 mouse assessed as lymphopenia after 6 hrs by complete blood count analysis. In kind it is functional, organism-based. In short, it runs like this: as §1
Data set [7] deals with Mus musculus. In words: Immunomodulatory activity in C57BL/6 mouse assessed as lymphopenia at 3 mg/kg, po after 6 hrs by complete blood count analysis. In kind it is functional, organism-based. Also on record: dose 3 mg/kg. In short, it runs like this: as §1
The target in data set [8] is T2, Sphingosine 1-phosphate receptor 1 (Homo sapiens, UniProt P21453). In words: Displacement of [33P]sphingosine-1-phosphate from human S1P1 receptor.
For data set [9], the target named is T1, Sphingosine 1-phosphate receptor 3. In words: Displacement of [33P]sphingosine-1-phosphate from human S1P3 receptor.
In data set [10] the target is T3, Sphingosine 1-phosphate receptor 4 (Homo sapiens, UniProt O95977).
T3 sequence (O95977 whole entry): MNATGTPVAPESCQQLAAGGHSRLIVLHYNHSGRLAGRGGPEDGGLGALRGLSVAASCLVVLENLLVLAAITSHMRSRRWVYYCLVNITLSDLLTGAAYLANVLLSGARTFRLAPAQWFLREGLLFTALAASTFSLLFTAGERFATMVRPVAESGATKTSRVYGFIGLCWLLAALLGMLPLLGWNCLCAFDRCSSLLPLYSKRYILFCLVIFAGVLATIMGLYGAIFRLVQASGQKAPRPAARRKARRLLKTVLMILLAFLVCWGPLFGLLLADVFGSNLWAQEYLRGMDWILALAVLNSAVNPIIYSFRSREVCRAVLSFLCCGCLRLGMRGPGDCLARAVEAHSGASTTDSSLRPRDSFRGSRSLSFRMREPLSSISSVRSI
Description: Displacement of [33P]sphingosine-1-phosphate from human S1P4 receptor.

Data set [11] addresses Sphingosine 1-phosphate receptor 5 (Homo sapiens, UniProt Q9H228). In words: Displacement of [33P]sphingosine-1-phosphate from human S1P5 receptor.
Data set [12] has as its target T2, Sphingosine 1-phosphate receptor 1. In words: Agonist activity at human S1P1 receptor assessed as stimulation of [35S]GTPgammaS binding. The class given is functional.

T2 sequence (P21453 whole entry): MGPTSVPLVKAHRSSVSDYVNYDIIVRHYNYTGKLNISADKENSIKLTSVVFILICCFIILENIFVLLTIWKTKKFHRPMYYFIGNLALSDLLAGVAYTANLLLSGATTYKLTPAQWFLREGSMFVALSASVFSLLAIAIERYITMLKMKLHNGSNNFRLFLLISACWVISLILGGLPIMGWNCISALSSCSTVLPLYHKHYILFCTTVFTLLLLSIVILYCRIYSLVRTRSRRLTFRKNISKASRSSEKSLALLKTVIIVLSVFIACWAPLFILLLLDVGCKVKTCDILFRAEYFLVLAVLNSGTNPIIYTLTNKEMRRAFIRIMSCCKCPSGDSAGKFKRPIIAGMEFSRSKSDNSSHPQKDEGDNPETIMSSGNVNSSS
T1 sequence (Q99500 whole entry): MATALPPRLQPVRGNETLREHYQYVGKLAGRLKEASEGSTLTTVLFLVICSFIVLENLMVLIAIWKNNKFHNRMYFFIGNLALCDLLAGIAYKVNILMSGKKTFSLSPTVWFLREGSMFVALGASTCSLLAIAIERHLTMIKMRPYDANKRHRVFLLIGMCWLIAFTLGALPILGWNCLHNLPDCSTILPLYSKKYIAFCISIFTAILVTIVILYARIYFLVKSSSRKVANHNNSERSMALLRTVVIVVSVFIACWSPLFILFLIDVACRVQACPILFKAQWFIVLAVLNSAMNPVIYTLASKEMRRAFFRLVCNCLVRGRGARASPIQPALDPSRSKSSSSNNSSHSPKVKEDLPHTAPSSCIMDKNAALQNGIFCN
Chain of Sphingosine 1-phosphate receptor 5 (Q9H228 whole entry): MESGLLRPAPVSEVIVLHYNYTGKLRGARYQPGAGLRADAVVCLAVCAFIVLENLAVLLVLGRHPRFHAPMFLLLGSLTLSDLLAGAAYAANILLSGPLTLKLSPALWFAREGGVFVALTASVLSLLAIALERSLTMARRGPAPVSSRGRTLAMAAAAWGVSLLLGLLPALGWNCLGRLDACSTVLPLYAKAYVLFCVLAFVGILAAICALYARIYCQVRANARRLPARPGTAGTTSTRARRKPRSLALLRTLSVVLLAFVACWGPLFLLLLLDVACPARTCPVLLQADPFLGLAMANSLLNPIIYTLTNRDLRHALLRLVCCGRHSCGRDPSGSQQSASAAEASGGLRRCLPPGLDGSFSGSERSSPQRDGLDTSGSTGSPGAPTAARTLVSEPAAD

Regarding `C[C@](N)(COP(=O)(O)O)C(=O)Nc1ccc(OCCc2ccc(-c3ccccc3)cc2)cc1`, the EC50 (in general, the concentration at which the effect is half-maximal) in [1] worked out at 120 nM; in data set [12], 0.52 nM. Also, the Cp with Mus musculus [2] was 0.4 ng/mL. The Ratio IC50 in the data set filed under Homo sapiens [3] was found to be 190. Besides, in the data set filed under Homo sapiens [4], the Ratio EC50 stood at 231. For the same compound, the Activity in the data set on Mus musculus [5] is 81%; in the data set on Mus musculus [6] it was “Dose-dependent effect”. Besides, the outcome in the data set on Mus musculus [7] was Active. For the same compound, the half-maximal inhibitory concentration (IC50) (usually the midpoint of a concentration-inhibition curve) in data set [8] stood at 1.05 nM; in data set [9], 200 nM; in data set [10] it was 4.17 nM; in data set [11] it was 122 nM.
